Results from ChEMBL document CHEMBL1128589, “Novel benzo[b]quinolizinium cations as uncompetitive N-methyl-D-aspartic acid (NMDA) antagonists: the relationship between log D and agonist independent (closed) NMDA channel block” (J Med Chem, 1995).

Legend:
Glutamate NMDA receptor = experiment: Affinity against 3[H]TCP binding to N-methyl-D-aspartate glutamate receptor in rat brain membranes; assay type: cell membranes
[1] = logD value was determined; assay type: physicochemical; settings: octanol/water
[2] = Inhibitory activity against NMDA open channel block; assay type: functional
In short: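 Superfused oocytes got a single inhibitor application per cell during NMDA response. Current at 300 s was normalized to the initial NMDA current. Inhibition = (mean control (NMDA alone) − test)/control × 100%.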

[3] = Ratio (closed/open) was determined; assay type: functional
In short: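 Oocytes injected with forebrain-derived RNA and held 48–72 h at 18–22 °C, then superfused. Open block: current 300 s after NMDA plus inhibitor, normalised to initial NMDA current, expressed as % of NMDA-alone controls, one application per cell. Closed block: 30 min inhibitor with 10 µM 7-chlorokynurenate, 1–2 min wash, then 100 µM NMDA, with 100 µM kainate as internal control. Ratio = closed/open IC50.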

[4] = pKa value was determined; assay type: physicochemical
[5] = Inhibitory activity against NMDA closed channel block; assay type: functional
In short: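 Oocytes (stage V-VI, defolliculated with 0.2% collagenase) were held 48-72 h at 18-22 °C in ND96 and superfused at ~4 mL/min. Controls were two 100 µM NMDA pulses 15 min apart. Cells then sat 30 min in 10 µM 7-chlorokynurenate plus inhibitor, were washed 1-2 min and retested with 100 µM NMDA. 100 µM kainate served as internal control. One application per cell.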

| SMILES | Ki (Glutamate NMDA receptor) | logD [1] | IC50 [2] | Ratio [3] | pKa [4] | IC50 [5] |
| --- | --- | --- | --- | --- | --- | --- |
| Oc1cccc2[n+]1C1CC(c3ccoc3)(c3ccoc3)C2c2ccccc21 (racemic) | 3780 nM |  |  |  |  |  |
| COC(=O)C12CC(c3ccoc3)(c3ccoc3)C(c3ccccc31)c1cccc[n+]12 (racemic) | 39 nM |  |  |  |  |  |
| c1ccc2c(c1)C1CC(c3ccoc3)(c3ccoc3)C2c2c3ccccc3cc[n+]21 (racemic) | 19 nM |  |  |  |  |  |
| COc1ccc[n+]2c1C1c3ccccc3C2CC1(c1ccoc1)c1ccoc1 (racemic) | 19 nM |  |  |  |  |  |
| CCCCCCCCOc1cccc2c1C1c3cccc[n+]3C2CC1(c1ccoc1)c1ccoc1 (racemic) | 3380 nM |  |  |  |  |  |
| N#CC12CC(c3ccoc3)(c3ccoc3)C(c3ccccc31)c1cccc[n+]12 (racemic) | 10 nM |  |  |  |  |  |
| Oc1ccc[n+]2c1C1c3ccccc3C2CC1(c1ccoc1)c1ccoc1 (racemic) | 294 nM | 1.66 | 557 nM | 44.6 | 4.88 | 24800 nM |
| Oc1cc(O)c2c(c1)C1CC(c3ccoc3)(c3ccoc3)C2c2cccc[n+]21 (racemic) | 125 nM |  |  |  |  |  |
| Oc1ccc2c(c1)C1CC(c3ccoc3)(c3ccoc3)C2c2cccc[n+]21 (racemic) | 29 nM |  |  |  |  |  |
| Fc1ccc2c(c1)C1c3cccc[n+]3C2CC1(c1ccoc1)c1ccoc1 (racemic) | 3.6 nM | 0.75 |  |  |  |  |
| Oc1ccc2c(c1)C1c3cccc[n+]3C2CC1(c1ccoc1)c1ccoc1 (racemic) | 2.1 nM | 0.32 | 7.3 nM | 142 | 8.8 | 1030 nM |
| Oc1cccc2c1C1c3cccc[n+]3C2CC1(c1ccoc1)c1ccoc1 (racemic) | 1.8 nM | -0.81 | 9.13 nM | 422 | 8.6 | 3860 nM |
| Brc1ccc(Br)c2c1C1CC(c3ccoc3)(c3ccoc3)C2c2cccc[n+]21 (racemic) | 345 nM |  |  |  |  |  |
| COc1cccc2c1C1c3cccc[n+]3C2CC1(c1ccoc1)c1ccoc1 (racemic) | 6 nM | -3.66 |  |  |  |  |
| CC12CC(c3ccoc3)(c3ccoc3)C(c3ccccc31)c1cccc[n+]12 (racemic) | 1.2 nM |  |  |  |  |  |
| Oc1ccc2[n+](c1)C1CC(c3ccoc3)(c3ccoc3)C2c2ccccc21 (racemic) | 1530 nM |  |  |  |  |  |
| Oc1cccc2c1C1c3cccc[n+]3C2CC1(c1ccccc1)c1ccccc1 (racemic) | 12 nM | 1.75 |  |  |  |  |
| COc1cc(OC)c2c(c1)C1CC(c3ccoc3)(c3ccoc3)C2c2cccc[n+]21 (racemic) | 3790 nM |  |  |  |  |  |
| OCc1cccc2c1C1c3cccc[n+]3C2CC1(c1ccoc1)c1ccoc1 (racemic) | 159 nM |  |  |  |  |  |
| COc1c(Cl)ccc2c1C1c3cccc[n+]3C2CC1(c1ccoc1)c1ccoc1 (racemic) | 64 nM |  |  |  |  |  |
| O=S(=O)([O-])c1cccc2c1C1c3cccc[n+]3C2CC1(c1ccoc1)c1ccoc1 (racemic) | > 10000 nM |  |  |  |  |  |
| c1ccc2c(c1)C1CC(c3ccoc3)(c3ccoc3)C2c2cccc[n+]21 (racemic) | 2 nM |  |  |  |  |  |
| c1ccc(C2(c3ccccc3)CC3c4ccccc4C2c2cccc[n+]23)cc1 (racemic) |  | -2.54 | 32 nM | 564 | 11.7 | 18100 nM |
| O=C(O)c1ccc2c(c1)C1c3cccc[n+]3C2CC1(c1ccoc1)c1ccoc1 (racemic) | > 10000 nM | 1.76 |  |  |  |  |
| Clc1cccc2[n+]1C1CC(c3ccoc3)(c3ccoc3)C2c2ccccc21 (racemic) | 633 nM |  |  |  |  |  |
| Oc1c(Cl)ccc2c1C1c3cccc[n+]3C2CC1(c1ccoc1)c1ccoc1 (racemic) | 24 nM | -0.99 |  |  |  |  |
| CCOC1(OCC)C2c3ccccc3C([n+]3ccccc32)C1(C)C (racemic) |  |  | 27 nM | 527 | 12.2 | 14200 nM |
| C[C@]12N[C@H](Cc3ccccc31)c1ccccc12 [DIZOCILPINE] |  |  | 23 nM | 1.6 | 5.81 | 40 nM |
| c1ccc(C2(N3CCCCC3)CCCCC2)cc1 [PHENCYCLIDINE] |  |  | 270 nM | 1.7 | 9.97 | 450 nM |
